Most compounds without a hit are left out; they make up all but 2.6% or so of the library.
SENP8 block-1: inhibitors of human SENP8 protease; Q96LD8; purified SENP8, Z-RLRGG-aminoluciferin cleavage, luminescence; inhibition, % at 10 µM; 330,000 compounds, 1.2% hits; AID 2540; in the data active = inhibition above about 50%
Target sequence (Q96LD8 whole entry, looked up): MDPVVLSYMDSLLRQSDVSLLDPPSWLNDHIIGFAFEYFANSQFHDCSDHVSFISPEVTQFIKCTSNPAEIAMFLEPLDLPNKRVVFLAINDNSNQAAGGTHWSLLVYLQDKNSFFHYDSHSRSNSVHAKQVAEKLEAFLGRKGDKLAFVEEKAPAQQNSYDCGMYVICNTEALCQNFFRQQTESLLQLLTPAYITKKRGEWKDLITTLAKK
Platelet DG rel: modulates dense granule release in human platelets; AID 1663; human platelet-rich plasma, SFLLRN dense granule ATP release, luminescence; inhibition, %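 (compounds screened at 7.5 µM in platelet-rich plasma)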; 300,000 compounds, 0.22% hits;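 active = mean replicate score, as percent of positive control, at or above 50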
SENP1 FRET inh: blocks the human SENP1 SUMO protease catalytic domain; Q9P0U3; recombinant SENP1 catalytic domain, CyPet-SUMO1-YPet FRET cleavage; inhibition, % at 10 µM; 360,000 compounds, 0.21% hits; AID 624204;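 active = inhibition at least 30% at 10 µM, raw YFP signal under a set limit, fluorescence ratio 0.5 to 1.5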
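Assay system – human recombinant His6-tagged SENP1 catalytic domain enzyme · Input – SENP1 enzyme, 20 pM final · Buffer or medium – Tris pH 8 buffer plus EDTA, NaCl, BME, BSA, NP40, catalase · Schedule – 50 min reaction at room temperature · Technique – FRET read of cyan and yellow fluorescence · Control set – no-enzyme wells low, DMSO-plus-enzyme wells high control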
SENP7 inh: blocks the human protease SENP7. inhibition, % at 5 µM. recombinant SENP7, Z-RLRGG-aminoluciferin luminescence, 40 min. Q9BQF6. 330,000 compounds, 1.5% hits;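 active = inhibition above about 50% at the single test dose, limit read from the data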
Target sequence (Q9BQF6 706-1050 limits assumed): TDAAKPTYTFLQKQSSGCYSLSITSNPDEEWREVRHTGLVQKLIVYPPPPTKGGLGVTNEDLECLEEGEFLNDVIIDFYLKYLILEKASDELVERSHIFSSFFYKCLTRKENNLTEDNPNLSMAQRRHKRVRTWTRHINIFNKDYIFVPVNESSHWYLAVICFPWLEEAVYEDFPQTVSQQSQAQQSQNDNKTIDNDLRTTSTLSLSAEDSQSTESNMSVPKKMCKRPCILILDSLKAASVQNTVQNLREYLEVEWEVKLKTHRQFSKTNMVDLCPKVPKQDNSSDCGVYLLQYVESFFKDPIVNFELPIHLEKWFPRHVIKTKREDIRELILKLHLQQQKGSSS
SENP6 block: SENP6 protease inhibition. AID 2599. 330,000 compounds, 1.8% hits. inhibition, % at 10 µM. Q9GZR1. Recombinant SENP6 catalytic domain, aminoluciferin luminescence;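 active = inhibition above about 50% at the single tested dose, limit read from the data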
SENP8 block-2: blocks human SENP8 cleavage of Nedd8 substrate; Q96LD8; recombinant SENP8, Nedd8 substrate fluorescence; inhibition, % at 20 µM; 360,000 compounds, 0.64% hits; AID 602440; in the data active = inhibition mostly above about 40%, no sharp cut-off; inactive = mostly below about 27%
SENP8 confirm: confirmation of human SENP8 protease inhibitors | shares compounds with SENP7 inh | Recombinant SENP8, Z-RLRGG-aminoluciferin luminescence, 60 min | inhibition, % at 12.5 µM | 6,200 compounds, 40% hits | AID 488912;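 active = mean inhibition across replicates above about 50%, limit read from the data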
SENP6 conf: confirmation of human SENP6 protease inhibitors. shares compounds with SENP7 inh. recombinant SENP6, Z-RLRGG-aminoluciferin luminescence. inhibition, % at 12.5 µM. 6,200 compounds, 58% hits
SENP7 confirm: confirmation of human SENP7 protease inhibitors; recombinant SENP7, Z-RLRGG-aminoluciferin luminescence, 40 min; AID 488917; 6,200 compounds, 69% hits; inhibition, % at 12.5 µM; shares compounds with SENP7 inh
Casp3 select: selectivity test for SENP inhibitors: human caspase-3 inhibition; shares compounds with SENP7 inh; purified caspase-3, Z-DEVD-aminoluciferin luminescence, 60 min; inhibition, % at 12.5 µM; 6,200 compounds, 60% hits; AID 488918;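 active = mean inhibition above about 50%, limit read from the data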
Luc interf: counter-screen for SENP inhibitors: luminescence interference | shares compounds with SENP7 inh | inhibition, % at 12.5 µM | Pre-incubated SENP8/Z-RLRGG-aminoluciferin, luciferase luminescence interference | 6,200 compounds, 39% hits;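 active = mean inhibition above about 50% when retested at one dose, limit read from the data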
Large screens that a line does not name were inactive (follow-up assays come after a bar, where shown).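 The calls were made as follows, unless noted: active = mean inhibition above about 50% in the one-dose retest (limit read from the data); inactive = the rest.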

Cc1ccc2oc3nc(C)c(C(=O)O)cc3c(=O)c2c1	SENP8 block-1 81, SENP7 inh 92, SENP6 block 88 (no result: Platelet DG rel) | SENP8 confirm inactive | SENP6 conf inactive | SENP7 confirm 68 | Casp3 select 80 | Luc interf 56
CN1CCc2c(sc(NC(=O)c3ccc4ccccc4c3)c2C(N)=O)C1	SENP8 block-1 66.5, SENP7 inh 68.4, SENP6 block 61.9 | SENP8 confirm 59.0 | SENP6 conf 61.4 | SENP7 confirm 88.2 | Casp3 select 61.2 | Luc interf inactive
COCCCN=Cc1c(C)[nH]n(-c2ccc(Br)c(C)c2)c1=O	SENP6 block 53.0 | SENP8 confirm inactive | SENP6 conf inactive | SENP7 confirm inactive | Casp3 select inactive | Luc interf inactive
CC(C)(C)OC(=O)NCCC(=O)N/N=C/c1cccc2cccnc12	none
Cc1cccc(C(=O)Nc2sc3c(c2C(=O)O)CCCC3)c1	SENP8 block-1 93.1, SENP7 inh 69.6, SENP6 block 92.8 | SENP8 confirm 97.2 | SENP6 conf 98.1 | SENP7 confirm 102.1 | Casp3 select 94.6 | Luc interf 78.8
COc1cccc(/C=N/Nc2cc(Cl)nc(C)n2)c1O	none
CCN(CC)c1ccc(C=C2C(=O)OC(c3ccccc3)OC2=O)cc1 (stereo not given)	none
COCCCn1[nH]c2c3c(ccc2c1=O)C(=O)c1ccccc1C3=O	none
O=C(COC(=O)C1CC1)NCc1ccc(Cl)cc1Cl	none (no result: Platelet DG rel)
NC(=O)c1c(NC(=O)c2ccncc2)sc2c1CCCC2	none
N/C(=N\OC(=O)c1ccoc1)c1ccc(Br)cc1	SENP8 block-1 84.1, SENP7 inh 90.8, SENP6 block 92.7 | SENP8 confirm 75.6 | SENP6 conf 71.4 | SENP7 confirm 94.1 | Casp3 select 74.8 | Luc interf 70.4
COc1cccc(/C=N/NC(=O)CN2CC(c3ccccc3)CC2=O)c1O (stereo not given)	none
CN(C)c1ccc(C2NC(=O)c3ccccc3N2)cc1 (stereo not given)	SENP8 block-1 87, SENP7 inh 93, SENP6 block 91 | SENP8 confirm inactive | SENP6 conf inactive | SENP7 confirm inactive | Casp3 select inactive | Luc interf inactive
O=C(Cn1c(NCCCCl)nc2ccccc21)c1ccccc1	none (no result: Platelet DG rel)
CCOc1ccc(C(=O)Nc2ccc3c(c2)OCCO3)cc1	SENP8 block-1 71.2, SENP7 inh 86.3, SENP6 block 83.8 | SENP8 confirm inactive | SENP6 conf 77.3 | SENP7 confirm 95.1 | Casp3 select 87.2 | Luc interf 69.4
COc1ccc(C2N=C(c3ccccc3)C(C)(C)N2O)cc1 (stereo not given)	none
CCS(=O)(=O)N1CCN(c2cnn(-c3ccccc3)c(=O)c2Cl)CC1	none
Cc1ccccc1NC(=O)c1cnc2ccccn2c1=O	SENP7 inh 74, SENP6 block 58 | SENP8 confirm 55 | SENP6 conf 61 | SENP7 confirm 52 | Casp3 select 75 | Luc interf inactive
Cc1ccc(C(=O)/C=C\NCc2ccccc2)cc1	none
CC(=O)c1sc2nsc(SCCN3CCCC3)c2c1N	none
N#Cc1cccc2cccc(S(=O)(=O)N3CCOCC3)c12	none (no result: Platelet DG rel)
O=C(O)c1ccc(/C=N\Nc2ccccn2)cc1	SENP8 block-1 88.8, Platelet DG rel 52.8, SENP7 inh 94.9, SENP6 block 91.7 | SENP8 confirm 94.6 | SENP6 conf 96.0 | SENP7 confirm 101.8 | Casp3 select 98.2 | Luc interf 88.9
O=C(c1cnc2sccn2c1=O)N(Cc1ccccc1)c1ccccn1	none
COc1cc2c(C#N)c(N3CCN(C)CC3)nc(N)c2c(N)n1	SENP7 inh 55, SENP6 block 59 | SENP8 confirm inactive | SENP6 conf inactive | SENP7 confirm inactive | Casp3 select inactive | Luc interf inactive
Nc1ccc(-c2ncc(-c3ccccc3)o2)cc1	SENP8 block-1 61.2, SENP7 inh 68.9, SENP6 block 72.9 | SENP8 confirm 73.5 | SENP6 conf 67.6 | SENP7 confirm 88.7 | Casp3 select inactive | Luc interf 73.6
Cc1cc(NC(=O)CSc2nc3c(c(-c4cccnc4)c2C#N)CCC3)no1	none
Cc1ccc(NC(=O)c2ccc(Cl)nc2)cc1	none
O=C(Nc1ccc(F)cc1)Nc1cccnc1Cl	SENP8 block-1 77, SENP7 inh 85, SENP6 block 81 | SENP8 confirm inactive | SENP6 conf 78 | SENP7 confirm 96 | Casp3 select 88 | Luc interf 81
Cc1ccc(C(=O)Nc2ccc3c(c2)OCCO3)cc1	SENP8 block-1 72.4, SENP7 inh 82.0, SENP6 block 73.5 | SENP8 confirm inactive | SENP6 conf 75.6 | SENP7 confirm 93.7 | Casp3 select 87.1 | Luc interf 79.0
O=C(Nc1ccc(Cl)cc1Cl)c1ccc2c(c1)OCCO2	SENP8 block-1 89.8, SENP7 inh 92.4, SENP6 block 92.8 (no result: Platelet DG rel) | SENP8 confirm 65.8 | SENP6 conf 84.5 | SENP7 confirm 95.0 | Casp3 select 88.1 | Luc interf inactive
Cc1nn(Cc2ccc(Cl)cc2)c(C)c1NC(=O)Cn1nc([N+](=O)[O-])c(Cl)c1C	none
CC1CC(C)CN(S(=O)(=O)c2ccc(Oc3ccc([N+](=O)[O-])cc3)cc2)C1 (stereo not given)	none
CN(C)c1ccc(/C=N\Nc2ccccn2)cc1	SENP7 inh 54.2, SENP6 block 68.1 | SENP8 confirm 58.0 | SENP6 conf 56.9 | SENP7 confirm 86.2 | Casp3 select 67.8 | Luc interf inactive
C=CCn1c(=O)c2ccc(C(=O)NCc3ccccc3)cc2n(Cc2ccc(Cl)cc2)c1=O	none
Fc1ccc(-c2cn3cc(C(F)(F)F)cc(Cl)c3n2)cc1	SENP7 inh 82, SENP6 block 75 | SENP8 confirm 59 | SENP6 conf 77 | SENP7 confirm 86 | Casp3 select 58 | Luc interf inactive
O=[N+]([O-])c1ccc(-c2ccc(C=Nc3cccc4ccccc34)o2)cc1	SENP7 inh 52, SENP6 block 83 | SENP8 confirm inactive | SENP6 conf inactive | SENP7 confirm inactive | Casp3 select inactive | Luc interf inactive

Source: PubChem BioAssay
